Compound activity: PubChem, Johns Hopkins Ion Channel Center
Only some compounds are listed: those with a hit (about 3.5% of all), similar ones and a draw of the others.
MrgX1 agonist – activates human MrgX1 receptor signaling; MrgX1-HEK293 cells, Fluo-4 calcium fluorescence, agonist mode; active compounds read high; Q96LB2; B-score at 10 µM; actives 0.44% (n = 310,000);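 active = calcium response B-score plate-corrected fluorescence ratio at least 3 library SD, with starting fluorescence B-score inside 5 SD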
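Test system: HEK293 cells stably expressing human MrgX1 receptor; amount: 15,000 cells per well; doses: compound delivered in addition one of three; times: overnight plating before 1 h dye loading; detection: Fluo-4 NW calcium-flux fluorescence, kinetic read; read-out basis: B-scored fluorescence response ratio; controls: positive and negative controls per plate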
MrgX1 antag – blocks BAM8-22 activation of human MrgX1 receptor; actives 1.3% (n = 310,000); B-score at 10 µM; Q96LB2; MRGX1-HEK293 calcium flux, Fluo-4, BAM8-22 antagonism; active compounds read low;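 active = calcium-response B-score plate-corrected more than 3 library SD below zero, starting fluorescence within 5 deviations, no agonist response on first addition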;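 note: peak minus trough fluorescence over baseline after final BAM8-22 challenge near maximal dose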
RGS4 pot – RGS4 potentiation or activation. HEK293 M3R/inducible RGS4, carbachol calcium flux Fluo4; active compounds read low. B-score at 10 µM. actives 0.92% (n = 310,000). AID 463111;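 active = B-score of the integrated calcium signal more than 4 SD below the library mean, with starting fluorescence not abnormally high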;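 note: negative B-score means reduced calcium response which marks RGS4 activation or potentiation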
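System: HEK293 FlpIn-TREx cells, stable M3R, doxycycline-inducible RGS4. Timing: overnight RGS4 induction, 30 min dye load 37 °C, 20 min compound RT. Also added: carbachol, ECmax concentration. Measured by: Fluo4 fluorescence kinetic imaging of calcium. Evaluation: integrated calcium ratio converted to B score.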
MrgX1 PAM – human MrgX1 positive allosteric modulation, primary screen | actives 0.63% (n = 310,000) | B-score at 10 µM | MrgX1-HEK293, Fluo-4 calcium flux, FDSS; active compounds read high;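 active = plate-corrected calcium response at least 3 library SD above typical, normal starting fluorescence, not activating the receptor alone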;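 note: compound read alongside a low EC10 to EC30 dose of BAM8-22 agonist; peak minus trough fluorescence over baseline measured at the second addition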
RGS4 inh – inhibitors of human RGS4. P49798. B-score at 10 µM. actives 0.45% (n = 310,000). AID 463165. HEK293 M3R/RGS4 inducible, Fluo-4 calcium flux; active compounds read high; triggered by carbachol at its EC20;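 active = B-score, a plate-corrected calcium signal, over three deviations above library mean, with baseline fluorescence within five deviations of library mean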;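 note: RGS4 expression induced by doxycycline in cells with stable M3 receptor; B-score is computed from the integrated fluorescence ratio over baseline after carbachol; higher B-score means a larger calcium signal and so more RGS4 inhibition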
Target sequence (P49798 whole entry, looked up): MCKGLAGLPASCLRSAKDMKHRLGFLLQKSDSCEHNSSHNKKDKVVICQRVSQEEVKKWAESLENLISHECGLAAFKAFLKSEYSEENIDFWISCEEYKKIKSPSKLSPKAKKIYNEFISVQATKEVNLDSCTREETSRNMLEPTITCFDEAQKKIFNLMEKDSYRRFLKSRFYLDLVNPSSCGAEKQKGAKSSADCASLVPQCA
RGS4 activ val – RGS4 activation, validation assay | shares compounds with RGS4 pot | HEK293 M3R/RGS4 inducible, carbachol calcium flux Fluo4 | inhibition, % at 10 µM | actives 89% (n = 1,100);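 active = inhibition above 3 SD of the buffer control wells, cut at about 41% in these data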;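 note: signal is the integrated peak-minus-minimum Fluo4 fluorescence over baseline ratio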
M3R Ca counter – RGS4 activator counter-screen hit in non-induced cells; inhibition, % at 10 µM; AID 602283; HEK293 M3R non-induced RGS4, Fluo4 calcium flux; after carbachol challenge at its EC90; actives 82% (n = 1,100); shares compounds with RGS4 pot;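 active = inhibition exceeding 3 SD of buffer-only control wells, cut at about 26% in these data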;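 note: percent drop in integrated peak-minus-baseline over baseline Fluo4 ratio after carbachol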
The depositor's hits bear a star; i = inactive; . = not tested or not shown.

SMILES	MrgX1 agonist	MrgX1 antag	RGS4 pot	MrgX1 PAM	RGS4 inh	RGS4 activ val	M3R Ca counter
Cc1ccc(/C=C/C(O)=C2/C(=O)N(C)C3(C)CC2c2ccccc2O3)cc1 (stereo unspecified)	i	i	-8*	i	i	73*	84*
CCN(CC)CCCOC(=O)C(c1ccccc1)c1ccccc1	i	-6.2*	-10*	i	i	94*	94*
CCOC(=O)N1CCC(NC(=O)c2cnn3c(C(F)(F)F)cc(-c4cccc(OC)c4)nc23)CC1	i	i	-8.4*	i	i	0	0
COc1ccc(-c2cc(C(=O)N(C)CC(=O)Nc3cccc(F)c3)c3ccccc3n2)cc1	i	i	-8.2*	i	i	70*	28*
Cc1ccc(-c2onc(C)c2C)cc1S(=O)(=O)N1CCOc2ccccc21	i	i	-8.1*	i	i	73*	84*
O=C(CNCCC1=CCCCC1)Nc1ccc(N2CCCCCC2)cc1	i	i	-10*	i	i	94*	92*
CC1CCN(S(=O)(=O)c2ccc3c(ccn3CCC(=O)NC(C)C)c2)CC1	i	i	-7.9*	i	i	0	0
CCn1c2ccccc2c2cc(/C=N/n3c(-c4cc(C)[nH]n4)n[nH]c3=S)ccc21	i	i	-7.8*	i	i	70*	42*
O=C(Nc1ccc(F)cc1F)c1cc(-c2ccco2)on1	i	i	i	i	i	.	.
COC(=O)CC1C(=O)NCCN1C(=O)Nc1ccc(Cl)cc1 (stereo unspecified)	i	i	i	i	i	.	.
c1ccc(N2CCN(c3cnccn3)CC2)nc1	i	i	-8.4*	i	i	0	0
COc1ccc(C(=O)NCC(=O)N2CCN(c3ccc(F)cc3)CC2)cc1	i	i	i	i	i	.	.
Cc1ccc(NCc2ccccc2O)cc1	i	i	i	i	i	.	.
CN(C)C(C)(C)C#CCC(c1ccccc1)c1ccccc1	i	i	-8.2*	i	i	90*	59*
O=C(CN1CCN(S(=O)(=O)N2CCCCCC2)CC1)Nc1ccc(Br)cc1	i	i	i	i	i	.	.
COc1ccccc1C(=O)Nc1nnc(S(=O)(=O)N(C)Cc2ccccc2)s1	i	i	-8.9*	i	i	89*	52*
COc1ccc(/C=N/NC(=O)c2ccccc2OCc2ccccc2)c(OC)c1	i	i	-11*	i	i	94*	76*
O=C(Nc1ccc(Cl)cc1)c1ccc2ncsc2c1	i	i	i	i	i	.	.
CN(C)Cc1ccccc1CCc1ccccc1	i	i	-8.3*	i	i	78*	42*
Cc1ccccc1NC(=O)CSCc1cc(=O)n2ccsc2n1	i	i	i	i	i	.	.
C[N+]1(CC(=O)OCCCc2ccccc2)CCCCC1	i	i	i	i	i	.	.
Cc1cc(N/N=C/c2ccccc2)nc(NCc2ccccc2)n1	i	i	i	i	i	.	.
CN1C(=O)/C(=C/c2ccccc2OCc2ccccc2)NC1=S	i	i	i	i	i	.	.
CCC1CCC(C(=O)NC(C(=O)NCCCN2CCCCC2C)C(C)C)CC1 (stereo unspecified)	i	i	i	i	i	.	.
Cc1nc(NC(=O)c2ccccc2)sc1-c1csc(Nc2cccc(F)c2)n1	i	i	i	i	i	.	.
CNCC/C=C1/c2ccccc2CSc2ccccc21	i	i	-8.6*	i	i	92*	86*
Cc1nc(-c2ccc(NC(=O)C3CC3)cc2)cs1	i	i	i	i	i	.	.
